Assay results published in ChEMBL document CHEMBL4308880, “Novel monoamine oxidase inhibitors based on the privileged 2-imidazoline molecular framework” (Bioorg Med Chem Lett, 2019).
One block for each compound: values may come before it.

Legend:
[1] = target: T1, Amine oxidase [flavin-containing] A (Homo sapiens, UniProt P21397); experiment: Inhibition of recombinant human MAOA expressed in insect cell microsomes using kynuramine as substrate preincubated with substrate for 30 mins followed by enzyme addition and measured after 20 mins by fluorescence spectrophotometry
T1 sequence (P21397 whole entry): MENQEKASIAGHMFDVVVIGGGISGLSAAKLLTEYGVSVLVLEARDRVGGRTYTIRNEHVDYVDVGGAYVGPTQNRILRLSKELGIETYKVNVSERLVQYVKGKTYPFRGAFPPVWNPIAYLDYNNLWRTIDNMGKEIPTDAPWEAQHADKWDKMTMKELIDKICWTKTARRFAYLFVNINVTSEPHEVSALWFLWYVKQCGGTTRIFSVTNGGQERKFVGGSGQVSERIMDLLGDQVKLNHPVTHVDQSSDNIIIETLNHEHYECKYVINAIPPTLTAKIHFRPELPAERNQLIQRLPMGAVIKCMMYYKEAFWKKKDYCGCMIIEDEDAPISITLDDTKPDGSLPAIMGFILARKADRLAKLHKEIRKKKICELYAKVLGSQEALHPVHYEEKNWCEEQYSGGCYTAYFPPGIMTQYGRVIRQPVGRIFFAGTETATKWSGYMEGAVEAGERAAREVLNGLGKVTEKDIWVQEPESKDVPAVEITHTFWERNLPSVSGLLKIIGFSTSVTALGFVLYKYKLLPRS
Method in brief: (§1)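 Recombinant human enzyme; kynuramine as substrate for both isoforms. 4-Hydroxyquinoline product read by fluorescence spectrophotometry after alkalization. Rates measured without and with inhibitor at 0.0003–100 µM. IC50 estimated from sigmoidal plots of rate versus log inhibitor concentration. Reported as mean ± standard deviation of triplicate experiments.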

[2] = target: T2, Amine oxidase [flavin-containing] B (Homo sapiens, UniProt P27338); experiment: Inhibition of recombinant human MAOB expressed in insect cell microsomes using kynuramine as substrate preincubated with substrate for 30 mins followed by enzyme addition and measured after 20 mins by fluorescence spectrophotometry; method in brief: as §1
T2 sequence (P27338 whole entry): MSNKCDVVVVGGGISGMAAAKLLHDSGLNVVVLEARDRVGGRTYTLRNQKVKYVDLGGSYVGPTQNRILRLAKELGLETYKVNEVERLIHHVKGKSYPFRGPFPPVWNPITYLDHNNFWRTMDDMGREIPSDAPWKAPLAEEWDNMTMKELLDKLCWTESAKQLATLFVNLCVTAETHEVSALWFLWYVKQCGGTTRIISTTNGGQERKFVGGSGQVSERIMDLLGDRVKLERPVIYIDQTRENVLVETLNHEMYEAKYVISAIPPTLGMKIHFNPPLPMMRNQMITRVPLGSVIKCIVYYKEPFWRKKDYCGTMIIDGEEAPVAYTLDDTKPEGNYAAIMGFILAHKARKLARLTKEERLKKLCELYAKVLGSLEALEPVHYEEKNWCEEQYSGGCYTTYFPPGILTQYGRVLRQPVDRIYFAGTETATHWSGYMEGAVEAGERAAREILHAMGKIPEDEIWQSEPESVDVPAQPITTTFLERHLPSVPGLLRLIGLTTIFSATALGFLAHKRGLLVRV

Homo sapiens = organism: Homo sapiens; experiment: Selectivity index, ratio of IC50 for recombinant human MAOA expressed in insect cell microsomes to IC50 for recombinant human MAOB expressed in insect cell microsomes
[3] = target: T2, Amine oxidase [flavin-containing] B; experiment: Inhibition of recombinant human MAO-B expressed in insect cell microsomes assessed as residual activity using kynuramine as substrate at 4 times IC50 concentration preincubated for 15 mins measured after 20 mins by fluorescence spectroscopy relative to control
Method in brief: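 Enzyme mixed with inhibitor at 4 × IC50 and incubated 15 min, with no dialysis. Residual activity read with kynuramine by 4-hydroxyquinoline fluorescence and expressed against the dialyzed no-inhibitor control.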

[4] = target: T2, Amine oxidase [flavin-containing] B; experiment: Reversible inhibition of recombinant human MAO-B expressed in insect cell microsomes assessed as residual activity using kynuramine as substrate at 4 times IC50 concentration preincubated for 15 mins with subsequent dialysis for 24 hrs followed by substrate addition measured after 20 mins by fluorescence spectroscopy relative to control
Method in brief: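 Enzyme preincubated 15 min with inhibitor at 4 × IC50, then dialyzed 24 h. Samples then diluted twofold to 2 × IC50. Kynuramine added and reactions run 20 min. 4-Hydroxyquinoline quantified by fluorescence spectrophotometry. Controls: dialysis with no inhibitor (set as 100%) and dialysis with the irreversible inhibitor (R)-deprenyl.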

[5] = target: T2, Amine oxidase [flavin-containing] B; experiment: Competitive inhibition of human MAOB expressed in insect cell microsomes using varying levels of kynuramine as substrate measured after 20 mins by Lineweaver-burk plot analysis
Method in brief: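 Activity recorded at 8 kynuramine concentrations (15–250 µM). Runs done without inhibitor and with five inhibitor levels (¼, ½, ¾, 1 and 1¼ × IC50). Mode of inhibition assigned from Lineweaver-Burk plots.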

[6] = target: T1, Amine oxidase [flavin-containing] A; experiment: Competitive inhibition of human MAOA using p-trifluoromethyl benzylamine as substrate preincubated with substrate for 5 mins followed by enzyme addition by fluorimetric horseradish peroxidase-Amplex Red-coupled assay

SMILES: FC(F)(F)c1cnc2c(c1)Oc1ccccc1C1=NCCN12
- IC50 [1]: 32 µM
- IC50 [2]: > 100000 nM
- Ratio IC50 (Homo sapiens): < 0.32

SMILES: CC1CN=C(c2ccc(-c3noc(-c4ccc(Cl)c(Cl)c4)n3)cc2)N1 (centres undefined)
- IC50 [1]: 14.7 µM
- IC50 [2]: 160 nM
- Ratio IC50 (Homo sapiens): 91

SMILES: Cn1ccnc1SCc1ccc(-c2noc(-c3ccc(C4=NCCN4)cc3)n2)cc1
- IC50 [1]: 12.4 µM
- IC50 [2]: 2280 nM
- Ratio IC50 (Homo sapiens): 5.4

SMILES: N#Cc1ccc(C2=NCCN2c2cnccn2)cc1
- IC50 [1]: > 100 µM
- IC50 [2]: 17200 nM
- Ratio IC50 (Homo sapiens): > 5.8

SMILES: Clc1ccc(-c2noc(-c3ccc(C4=NCCN4)cc3)n2)cc1Cl
- IC50 [1]: 1.11 µM
- IC50 [2]: 12 nM
- Ratio IC50 (Homo sapiens): 92

SMILES: CC(C)(C)c1ccc(-c2noc(-c3ccc(C4=NCCN4)cc3)n2)cc1
- IC50 [1]: 0.751 µM
- IC50 [2]: 411 nM
- Ratio IC50 (Homo sapiens): 1.8

SMILES: Cc1nn(Cc2nc(-c3cccc(C4=NCCN4)c3)no2)c(=O)c2ccccc12
- IC50 [1]: 62.2 µM
- IC50 [2]: 23900 nM
- Ratio IC50 (Homo sapiens): 2.6

SMILES: O=c1ccc(-c2ccccc2)nn1Cc1noc(-c2ccc(C3=NCCN3)cc2)n1
- IC50 [1]: > 100 µM
- IC50 [2]: 608 nM
- Ratio IC50 (Homo sapiens): > 164

SMILES: Cc1ccc(-c2noc(-c3ccc(C4=NCC(C)N4)cc3)n2)s1 (centres undefined)
- IC50 [1]: 24.7 µM
- IC50 [2]: 300 nM
- Ratio IC50 (Homo sapiens): 82

SMILES: O=c1c2ccccc2cnn1Cc1noc(-c2ccc(C3=NCCN3)cc2)n1
- IC50 [1]: > 100 µM
- IC50 [2]: 1260 nM
- Ratio IC50 (Homo sapiens): > 79

SMILES: c1ccc(-c2ccc(-c3noc(-c4ccc(C5=NCCN5)cc4)n3)cc2)cc1
- IC50 [1]: > 100 µM
- IC50 [2]: 47600 nM
- Ratio IC50 (Homo sapiens): > 2.1

SMILES: COc1ccc(-c2noc(-c3ccc(C4=NCCN4)cc3)n2)cc1OC
- IC50 [1]: > 100 µM
- IC50 [2]: 756 nM
- Ratio IC50 (Homo sapiens): > 132

SMILES: c1cc(C2=NCCN2)cc(-c2noc(-c3cccs3)n2)c1
- IC50 [1]: 88.3 µM
- IC50 [2]: 1060 nM
- Ratio IC50 (Homo sapiens): 83

SMILES: Clc1cccc(-c2nc(-c3cccc(C4=NCCN4)c3)no2)c1
- IC50 [1]: 1.39 µM
- IC50 [2]: 30 nM
- Ratio IC50 (Homo sapiens): 46

SMILES: c1ccc2c(c1)Oc1nccnc1N1CCN=C21
- IC50 [1]: > 100 µM
- IC50 [2]: > 100000 nM

SMILES: c1ncn(Cc2ccc(-c3noc(-c4ccc(C5=NCCN5)cc4)n3)cc2)n1
- IC50 [1]: 24.6 µM
- IC50 [2]: 9020 nM
- Ratio IC50 (Homo sapiens): 2.7

SMILES: Cn1ncc2c(c1=O)Oc1ccccc1C1=NCCN12
- IC50 [1]: > 100 µM
- IC50 [2]: > 100000 nM

SMILES: N#Cc1ccc(C2=NCCN2c2ccc(C(F)(F)F)cn2)cc1
- IC50 [1]: > 100 µM
- IC50 [2]: 41800 nM
- Ratio IC50 (Homo sapiens): > 2.4

Other lines, results leading:

- IC50 [1]: 22.5 µM
- IC50 [2]: 230 nM
- Ratio IC50 (Homo sapiens): 97
SMILES: CC(C)c1noc(-c2ccc(C3=NCCN3)cc2)n1

- IC50 [1]: 1.57 µM
- IC50 [2]: 890 nM
- Ratio IC50 (Homo sapiens): 1.7
SMILES: c1csc(-c2noc(-c3ccc(C4=NCCN4)cc3)n2)c1

- IC50 [1]: > 100 µM
- IC50 [2]: 18400 nM
- Ratio IC50 (Homo sapiens): > 5.4
SMILES: c1ccc(-n2cc(C3=NCCN3)c(-c3cccs3)n2)cc1

- IC50 [1]: 17.1 µM
- IC50 [2]: 30 nM
- Ratio IC50 (Homo sapiens): 570
SMILES: Clc1ccccc1-c1noc(-c2ccc(C3=NCCN3)cc2)n1

- IC50 [1]: 5.47 µM
- IC50 [2]: 64 nM
- Ratio IC50 (Homo sapiens): 85
SMILES: Clc1cccc(-c2noc(-c3ccc(C4=NCCN4)cc3)n2)c1

- IC50 [1]: 12 µM
- IC50 [2]: 216 nM
- Ratio IC50 (Homo sapiens): 55
SMILES: COc1cccc(-c2noc(-c3ccc(C4=NCCN4)cc3)n2)c1

- IC50 [1]: > 100 µM
- IC50 [2]: 9980 nM
- Ratio IC50 (Homo sapiens): > 10
SMILES: c1ccc(OCc2noc(-c3ccc(C4=NCCN4)cc3)n2)cc1

- IC50 [1]: 41.1 µM
- IC50 [2]: 39700 nM
- Ratio IC50 (Homo sapiens): 1
SMILES: Cc1nc(-c2ccc(C3=NCCN3)cc2)no1

- IC50 [1]: 55.5 µM
- IC50 [2]: 3640 nM
- Ratio IC50 (Homo sapiens): 15
SMILES: Cc1ccc(Cc2noc(-c3ccc(C4=NCCN4)cc3)n2)cc1

- IC50 [1]: 147 µM
- IC50 [2]: 1870 nM
- Ratio IC50 (Homo sapiens): 78
SMILES: N#Cc1cccc(C2=NCCN2)c1

- IC50 [1]: 2.31 µM
- IC50 [2]: 71 nM
- Activity [3]: 36%
- Activity [4]: 66%
- Ratio IC50 (Homo sapiens): 32
- Ki [5]: 38 nM
SMILES: Cc1ccc(-c2nc(-c3ccc(C4=NCCN4)cc3)no2)cc1

- IC50 [1]: > 100 µM
- IC50 [2]: > 100000 nM
SMILES: COc1ccc(C2=NCCN2)cc1Cn1ccnc1C

- Ki [6]: 17 µM
SMILES: c1ccc2oc(C3=NCCN3)cc2c1

- IC50 [1]: 7.37 µM
- IC50 [2]: 4280 nM
- Ratio IC50 (Homo sapiens): 1.7
SMILES: c1cc(-c2noc(C3CC3)n2)ccc1C1=NCCN1

- IC50 [1]: > 100 µM
- IC50 [2]: > 100000 nM
SMILES: CCOc1ccc(-c2n[nH]cc2C2=NCCN2)cc1

- IC50 [1]: 2.77 µM
- IC50 [2]: 1370 nM
- Ratio IC50 (Homo sapiens): 2
SMILES: c1ccc(Oc2ccc(-c3noc(-c4ccc(C5=NCCN5)cc4)n3)cc2)cc1
